According to ChEMBL document CHEMBL1123516, “Substituted 1,3,4-thiadiazoles with anticonvulsant activity. 1. Hydrazines” (J Med Chem, 1986):

Tests used:
[1] = test system: Mus musculus; experiment: Anticonvulsant activity tested by maximal electroshock test (MES) in mouse after 1 hr of administration; type: functional
How it was run: (§1)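 Male BKW mice (LACA origin), 18-22 g, dosed ip or po with compound dissolved or suspended in 2% Tween 80 in distilled water. Readout was block of hind limb tonic seizure. ED50 was derived by probit analysis using the computerized Bliss method.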

[2] = Neurotoxicity by a rotarod test in mouse after 1 hr of administration; type: toxicity, organism-based; details: in vivo
How it was run: (§2)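 Male BKW mice, 18-22 g, were pre-trained on a rotorod turning at 16 rpm (3 cm drum). They were dosed ip or po in 2% Tween 80/water and tested at timed intervals. TD50, the dose at which 50% fell off the rod, was derived by probit analysis.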

[3] = test system: Rattus norvegicus; experiment: Maximum percent fall in mean arterial blood pressure was evaluated by injecting 100 mg/kg perorally in DOCA hypertensive rats; type: functional; details: route oral
[4] = test system: Mus musculus; experiment: Anticonvulsant activity tested by maximal metrazole seizure (MMS) test in mouse after 1 hr of administration; type: functional
How it was run: (§3)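 Male BKW mice, 18-22 g, dosed orally with compound in 2% Tween 80/water. Metrazol 120 mg/kg ip was given 1 h after dosing. ED50 for block of hind limb tonic seizure was derived by Bliss probit analysis.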

[5] = Neurotoxicity by performing a rotarod in mouse after 1 hr of administration; type: toxicity, organism-based; details: in vivo; how it was run: as §2
[6] = test system: Mus musculus; experiment: Anticonvulsant activity was assessed by performing maximal electroshock test (MES) 1 hr after dosing, in mouse.; type: functional; how it was run: as §1
[7] = Neurotoxicity by performing a rotarod test in mouse after 1 hr of administration; type: toxicity, organism-based; details: in vivo; how it was run: as §2
[8] = test system: Rattus norvegicus; experiment: Inhibition of hind limb tonus was tested by maximal electroshock test (MES) in rat after 4 hr of peroral administration; type: functional; details: Hindlimb, po
[9] = test system: Rattus norvegicus; experiment: Inhibition of hind limb tonus was tested at time of peak effect by maximal electroshock test (MES) on intraperitoneal administration of compound in rats; type: functional; details: Hindlimb, ip
[10] = test system: Rattus norvegicus; experiment: Inhibition of hind limb tonus was tested by maximal metrazole seizure test after 4 hr of peroral administration in rats; type: functional; details: Hindlimb, po
How it was run: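 Rats received the anticonvulsant orally, then metrazol (leptazol) 80 mg/kg iv, following Desmedt et al. The endpoint was block of the hind limb tonic seizure. ED50 was the dose protecting 50% of animals, by probit analysis (Bliss computerized method), with limits.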

[11] = test system: Mus musculus; experiment: Inhibition of hind limb tonus was tested at time of peak effect by maximal metrazole seizure (MMS) test administered intraperitoneally in mouse; type: organism-based; details: Hindlimb, ip
How it was run: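 Male BKW mice (18-22 g) received compound intraperitoneally in 2% aqueous Tween 80 and were challenged with metrazol 120 mg/kg ip at the time of peak effect. ED50 for block of hind limb tonic seizure in 50% of mice was obtained by probit analysis.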

[12] = test system: Rattus norvegicus; experiment: Inhibition of hind limb tonus was tested by maximal electroshock test (MES) in rat 1 hr after peroral dosing; type: functional; details: Hindlimb, po
[13] = test system: Mus musculus; experiment: Inhibition of hind limb tonus was tested by performing a maximal metrazole seizure (MMS) test in mouse after 1 hr of peroral administration of compound; details: Hindlimb, po
[14] = test system: Mus musculus; experiment: Inhibition of hind limb tonus was tested by maximal electroshock test (MES) in mouse after 1 hr of peroral administration of compound; type: functional; details: Hindlimb, po; how it was run: as §1
[15] = test system: Mus musculus; experiment: Inhibition of hind limb tonus was tested at time of peak effect by maximal electroshock test (MES) in mouse on intraperitoneal administration of compound; type: functional; details: Hindlimb, ip; how it was run: as §1
[16] = Protective index (rat) was from the ratio of plasma concentration at which side effects occur by plasma concentration at which anticonvulsant activity occur.; type: functional
How it was run: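 Rat plasma drug concentration at rotorod impairment was divided by the plasma concentration at MES anticonvulsant activity. Both were measured by HPLC-UV in plasma from dosed rats.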

[17] = test system: Rattus norvegicus; experiment: Inhibition of hind limb tonus was tested by maximal metrazole seizure test after 1 hr of peroral administration in rats; type: functional; details: Hindlimb, po
How it was run: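 Rats were dosed orally, then given metrazol (leptazol) 80 mg/kg iv 1 h later, following the Desmedt method. The endpoint was hind limb tonic seizure, with ED50 by probit analysis.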

[18] = test system: Rattus norvegicus; experiment: Inhibition of hind limb tonus was tested by maximal metrazole seizure test after 1 hr of peroral administration of compound; type: functional; details: Hindlimb, po
[19] = Effect of compound on mouse motor performance was tested by rotarod test after 1 hr of peroral administration; type: ADME, organism-based; details: in vivo, po; how it was run: as §2
[20] = test system: Rattus norvegicus; experiment: Inhibition of hind limb tonus was tested by maximal metrazole seizure test after 4 hr of peroral administration; type: functional; details: Hindlimb, po
[21] = test system: Mus musculus; experiment: Inhibition of hind limb tonus was tested by maximal metrazole seizure (MMS) test in mouse after 1 hr of peroral administration; type: functional; details: Hindlimb, po; how it was run: as §3
[22] = species on record: Rattus norvegicus; experiment: Plasma concentration in rat rotarod test.; type: functional, organism-based
How it was run: (§4)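 Groups of six rats received compound suspended in 2% Tween 80/water (0.5 mL/100 g) ip or po. Blood was drawn by cardiac puncture into heparin at various times. Plasma was extracted and assayed by HPLC-UV on an ODS column with 1% acetic acid/methanol/0.1% aqueous ammonium acetate (45:55).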

[23] = Effect of compound on mouse motor performance was studied by performing a rotarod test in mouse dosing intraperitoneally at time of peak effect.; type: ADME, organism-based; details: in vivo, ip; how it was run: as §2
[24] = test system: Rattus norvegicus; experiment: Inhibition of hind limb tonus was tested by maximal electroshock test (MES) in rat after 1 hr of peroral administration; type: functional; details: Hindlimb, po
[25] = species on record: Rattus norvegicus; experiment: Plasma concentration was determined in rat maximal electroshock test; type: functional, organism-based; how it was run: as §4

Compound: CCCCCCOc1ccccc1-c1nnc(NN)s1.Cl
- ED50 [1]: 20 mg/kg
- TD50 at 1 h [2]: > 150 mg/kg
- Decrease in blood pressure [3]: 10%
- ED50 [4]: 33 mg/kg

Compound: COCN(N)c1nnc(-c2ccccc2Cl)s1
- ED50 [1]: 50 mg/kg
- TD50 at 1 h [5]: 80 mg/kg
- ED50 [4]: 60 mg/kg

Compound: CN(C)N(C)c1nnc(-c2ccccc2-c2ccccc2)s1.Cl
- ED50 [6]: 63 mg/kg
- TD50 at 1 h [7]: > 800 mg/kg
- ED50 [4]: 73 mg/kg

Compound: O=C1NC(=O)C(c2ccccc2)(c2ccccc2)N1 [PHENYTOIN]
- ED50 [8]: 26 mg/kg
- ED50 [9]: 14 mg/kg
- ED50 [10]: 20 mg/kg
- ED50 [11]: 12 mg/kg
- ED50 [12]: 14 mg/kg
- ED50 [13]: 8 mg/kg
- ED50 [14]: 8 mg/kg
- ED50 [15]: 8 mg/kg
- PI [16]: 5.17
- ED50 [17]: 12 mg/kg

Compound: CN(N)c1nnc(-c2ccccc2-c2ccccc2)s1
- ED50 [18]: 13 mg/kg
- ED50 [8]: 11 mg/kg
- TD50 at 1 h [19]: > 1000 mg/kg
- ED50 [9]: 6 mg/kg
- ED50 [20]: 13 mg/kg
- ED50 [21]: 27 mg/kg
- ED50 [14]: 18 mg/kg
- Concentration [22]: 57 µg/mL
- ED50 [15]: 17 mg/kg
- TD50 [23]: 93 mg/kg
- PI [16]: 5.14
- ED50 [24]: 16 mg/kg
- Concentration [25]: 11.1 µg/mL
